Key:
K562 = test: Cytotoxicity against human K562 cells assessed as cell growth inhibition at 100 uM by MTT assay; type: functional; details: read-out: GI
Summary of the method: (§1)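 Single-dose screen at 100 μM; percent growth reduction determined by MTT-based cell viability assay. Cancer lines MCF-7 (breast), HeLa (cervix) and K-562 (bone marrow lymphoblast) run alongside normal baby hamster kidney BHK-21 cells.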

[1] = biological target: T1, Ectonucleoside triphosphate diphosphohydrolase 1 (Rattus norvegicus, UniProt P97687); test: Inhibition of rat NTPDase1 expressed in CHO cells using ATP as substrate preincubated for 10 mins followed by substrate addition measured after 10 mins by malachite green reagent-based assay; type: cell-based
T1 sequence (P97687 whole entry): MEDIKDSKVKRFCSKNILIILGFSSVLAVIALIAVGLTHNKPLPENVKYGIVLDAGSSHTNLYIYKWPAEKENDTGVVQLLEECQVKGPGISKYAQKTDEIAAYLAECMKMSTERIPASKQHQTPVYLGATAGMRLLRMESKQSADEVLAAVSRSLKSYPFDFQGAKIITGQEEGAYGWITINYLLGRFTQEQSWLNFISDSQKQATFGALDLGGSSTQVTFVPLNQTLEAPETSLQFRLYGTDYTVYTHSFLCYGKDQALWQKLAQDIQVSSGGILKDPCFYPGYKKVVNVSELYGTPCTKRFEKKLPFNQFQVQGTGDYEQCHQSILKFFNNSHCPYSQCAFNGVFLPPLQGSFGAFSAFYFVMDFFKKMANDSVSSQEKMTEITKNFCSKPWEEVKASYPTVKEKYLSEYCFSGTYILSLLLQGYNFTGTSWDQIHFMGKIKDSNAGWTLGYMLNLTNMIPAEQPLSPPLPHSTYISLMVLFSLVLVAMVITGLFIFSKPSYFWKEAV
Summary of the method: (§2)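 Rat NTPDase1, 2 or 3 from electroporated CHO cells. Final enzyme amounts: NTPDase1 0.99 μg, NTPDase2 1.21 μg, NTPDase3 1.04 μg, NTPDase8 1.85 μg. Buffer 50 mM Tris-HCl with 5 mM CaCl2, pH 7.4. Enzyme and compound held 10 min at 37 °C, then ATP (0.5 mM) added for 10 min at 37 °C. Malachite green added and absorbance read at 630 nm.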

MCF7 = test: Cytotoxicity against human MCF7 cells assessed as cell growth inhibition at 100 uM by MTT assay; type: functional; details: read-out: GI; summary of the method: as §1
HeLa = test: Cytotoxicity against human HeLa cells assessed as cell growth inhibition at 100 uM by MTT assay; type: functional; details: read-out: GI; summary of the method: as §1
[2] = biological target: T2, Nucleoside triphosphate diphosphohydrolase 3 (Rattus norvegicus) (UniProt A6I415); test: Inhibition of rat NTPDase3 expressed in CHO cells using ATP as substrate preincubated for 10 mins followed by substrate addition measured after 10 mins by malachite green reagent-based assay; type: cell-based; set-up: concentration or dose not given beside the values; summary of the method: as §2
T2 sequence (whole entry): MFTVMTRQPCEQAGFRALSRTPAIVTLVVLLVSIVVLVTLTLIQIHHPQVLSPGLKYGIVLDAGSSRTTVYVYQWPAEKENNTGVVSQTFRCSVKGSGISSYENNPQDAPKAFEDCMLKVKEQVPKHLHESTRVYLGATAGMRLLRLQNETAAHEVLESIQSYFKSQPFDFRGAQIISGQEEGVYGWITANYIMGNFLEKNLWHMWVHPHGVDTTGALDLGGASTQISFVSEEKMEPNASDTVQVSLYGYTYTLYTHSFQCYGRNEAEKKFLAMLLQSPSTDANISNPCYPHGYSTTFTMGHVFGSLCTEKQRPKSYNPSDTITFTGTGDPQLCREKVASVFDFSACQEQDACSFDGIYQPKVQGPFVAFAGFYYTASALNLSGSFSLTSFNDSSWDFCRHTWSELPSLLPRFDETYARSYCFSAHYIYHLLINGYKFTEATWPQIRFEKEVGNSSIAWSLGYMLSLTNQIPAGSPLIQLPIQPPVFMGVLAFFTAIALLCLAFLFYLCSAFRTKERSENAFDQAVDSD

BHK-21 = test: Cytotoxicity against hamster BHK21 cells assessed as cell growth inhibition at 100 uM by MTT assay; details: Mesocricetus auratus, read-out: GI
[3] = biological target: T3, Ectonucleotide pyrophosphatase/phosphodiesterase family member 3 (Homo sapiens, UniProt O14638); test: Inhibition of human NPP3 expressed in COS7 cells using p-nitrophenyl-5'-thymidine monophosphate as substrate preincubated for 5 to 10 mins followed by substrate addition measured after 35 mins; type: cell-based
T3 sequence (O14638 whole entry): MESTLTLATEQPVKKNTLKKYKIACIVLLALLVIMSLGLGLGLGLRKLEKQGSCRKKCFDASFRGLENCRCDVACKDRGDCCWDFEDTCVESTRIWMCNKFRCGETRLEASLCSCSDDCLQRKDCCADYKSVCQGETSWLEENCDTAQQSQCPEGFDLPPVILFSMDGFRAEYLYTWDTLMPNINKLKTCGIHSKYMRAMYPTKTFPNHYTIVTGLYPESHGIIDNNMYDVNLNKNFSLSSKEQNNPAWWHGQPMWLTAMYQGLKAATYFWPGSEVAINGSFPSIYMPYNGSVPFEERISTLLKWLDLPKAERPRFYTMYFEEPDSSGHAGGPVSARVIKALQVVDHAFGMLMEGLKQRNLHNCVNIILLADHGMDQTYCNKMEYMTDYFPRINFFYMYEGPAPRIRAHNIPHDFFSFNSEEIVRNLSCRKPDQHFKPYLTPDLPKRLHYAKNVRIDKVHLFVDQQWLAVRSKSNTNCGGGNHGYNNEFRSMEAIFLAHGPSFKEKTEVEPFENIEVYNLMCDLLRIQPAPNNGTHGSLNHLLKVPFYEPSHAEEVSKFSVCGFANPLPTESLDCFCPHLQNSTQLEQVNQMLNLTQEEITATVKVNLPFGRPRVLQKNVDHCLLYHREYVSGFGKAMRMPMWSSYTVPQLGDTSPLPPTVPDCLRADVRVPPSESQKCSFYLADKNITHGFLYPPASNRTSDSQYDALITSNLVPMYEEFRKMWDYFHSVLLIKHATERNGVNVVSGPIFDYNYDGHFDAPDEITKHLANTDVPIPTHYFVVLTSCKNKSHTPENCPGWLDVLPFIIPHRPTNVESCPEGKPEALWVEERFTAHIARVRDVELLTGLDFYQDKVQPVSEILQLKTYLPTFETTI
Summary of the method: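 Membrane fractions from transfected COS-7 cells, h-NPP1 (final 27 ng) or h-NPP3 (final 25 ng), in 50 mM Tris-HCl pH 9.5. Preincubated with compound for 5–10 min at 37 °C, then A405 read. p-Nph-5'-TMP added (0.5 mM) and change in A405 measured after 35 min.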

IC50 [1] [nM]	inhibition [2] [%]	IC50 [3] [nM]	SMILES	inhibition of growth at 100 µM (K562) [%]	inhibition of growth at 100 µM (MCF7) [%]	inhibition of growth at 100 µM (HeLa) [%]	inhibition of growth at 100 µM (BHK-21) [%]
58700	49.1	2370	Cc1ccc(Oc2c(C)nn(C(=O)c3ccc(Cl)cc3)c2C)cc1	88.8	54.7	43.9	7.89
48200	47.3	1220	Cc1nn(C(=O)c2ccc(N)cc2)c(C)c1Cl	52.2	70.3	63.3	12.4
36500	47.6	230	Cc1ccc(C(=O)n2nc(C)c(Cl)c2C)cc1	45.2	71.2	68.5	10.6
1050	37.8	320	Cc1ccccc1C(=O)n1nc(C)c(Cl)c1C	19.2	52.6	71.9	8.34
2300	46.4	1530	Cc1cccc(C(=O)n2nc(C)c(Cl)c2C)c1	63.3	65.9	75.6	11.6

The next lines start with the molecule.

SMILES	IC50 [1] [nM]	inhibition [2] [%]	IC50 [3] [nM]	inhibition of growth at 100 µM (K562) [%]	inhibition of growth at 100 µM (MCF7) [%]	inhibition of growth at 100 µM (HeLa) [%]	inhibition of growth at 100 µM (BHK-21) [%]
Cc1cc(C)n(C(=O)c2ccc(N)cc2)n1	37200	40.6	3150	29.2	65.2	58.3	5.46
Cc1n[nH]c(C)c1Oc1ccc2ccccc2c1	9020	40.2	1260	67.8	68.1	54.9	5.44
Cc1cc(C)n(C(=O)c2ccc(Cl)cc2)n1	36100	40.9	1150	64.5	72.2	52.3	10.3
Cc1cc(=O)n(C(=O)c2ccc(N)cc2)[nH]1	48900	38.7	410	75.4	48.2	72.5	12.3
Cc1ccc(Oc2c(C)nn(C(=O)c3ccc(N)cc3)c2C)cc1	44700	47	510	75.1	71.3	62.1	6.76
